Measurements gathered from unrelated publications.
Each line is one published result; the experiments were not run side by side.
ADAM17: Disintegrin and metalloproteinase domain-containing protein 17 (ADAM17, Homo sapiens, UniProt P78536)
MAPKAPK2: MAP kinase-activated protein kinase 2 (MAPKAPK2, Homo sapiens, UniProt P49137)

Cn1cc(-c2cccc(N3CCc4c(sc5c4CC(C)(C)C5)C3=O)c2CO)cc(Nc2ccncn2)c1=O
inhibition (Phosphatidylinositol 4,5-bisphosphate 3-kinase catalytic subunit alpha isoform (PIK3CA, Homo sapiens, UniProt P42336); enzyme activity; inhibitor; 1 µM): 14%

CN(C)C(=O)COC(=O)Cc1ccc(OC(=O)c2ccc(NC(=N)N)cc2)cc1
inhibition (ADAM17; enzyme activity; inhibitor; 10 µM): 6%

COc1cc(Nc2ncc(F)c(Nc3ccc4c(n3)NC(=O)C(C)(C)O4)n2)cc(OC)c1OC
inhibition (Mitogen-activated protein kinase kinase kinase 12 (MAP3K12, Homo sapiens, UniProt Q12852); binding; competition with immobilised ligand; 10 µM): 32%

c1ccc(C(NCCNC(c2ccccc2)c2ccccc2)c2ccccc2)cc1
inhibition (Gamma-aminobutyric acid type B receptor subunit 1 (GABBR1, Homo sapiens, UniProt Q9UBS5); cell-free assay; 10 µM): -14%

CC(C)C[C@H](NC(=O)[C@H](Cc1ccccc1)NC(=O)c1cnccn1)B(O)O
inhibition (Cathepsin G (CTSG, Homo sapiens, UniProt P08311); enzyme activity; inhibitor; 33 µM): 61.8%

CCN(CC)CCCC[C@H](NC(=O)[C@H](CC(C)C)NC(=O)[C@H](C)NC(=O)[C@H](Cc1ccccc1)NC(=O)c1ccc(C(C)(C)C)cc1)C(=O)N[C@@H](CO)C(=O)OC
inhibition (Vasopressin V1a receptor (AVPR1A, Homo sapiens, UniProt P37288); ligand displacement; radioligand; 10 µM): 85%

C#Cc1n[nH]c2c(-c3cn([C@@H](C)c4ccccc4)c(=O)[nH]c3=O)cc(F)cc12
inhibition (MAPKAPK2; enzyme activity; inhibitor; 0.1 µM): 11.6%

C[C@H](C(=O)N[C@H]1COc2ccccc2[C@@H]1S(C)(=O)=O)c1ccc(F)cc1
inhibition (Vasopressin V1b receptor (AVPR1B, Homo sapiens, UniProt P47901); cell-free assay; 10 µM): 26%

COc1c2c(cc3c1OCO3)CC[N+](C)=C2.[Cl-]
inhibition (Glycogen synthase kinase-3 beta (GSK3B, Homo sapiens, UniProt P49841); enzyme activity; inhibitor; ADP detection; 100 µM): 9.2%

CC(C)C[C@H](CC(=O)NO)C(=O)N[C@H](C(=O)N[C@@H](C)C(=O)NCCN)C(C)(C)C
inhibition (ADAM17; enzyme activity; inhibitor; 0.1 µM): 0%

COCc1c(-c2cc3cc(C)cc(OC)c3s2)c2c(N)ncnn2c1CN1CCNC(=O)C1
inhibition (Motilin receptor (MLNR, Homo sapiens, UniProt O43193); ligand displacement; radioligand; 10 µM): 18%

C#Cc1n[nH]c2c(-c3cn([C@@H](C)c4ccccn4)c(=O)[nH]c3=O)cc(F)cc12
inhibition (MAPKAPK2; enzyme activity; inhibitor; 0.1 µM): 11.8%
